NPY2 pot ag: NPY-Y2 potentiators or agonists, primary screen, cell-based; Neuropeptide Y receptor type 2 (Homo sapiens), P49146; cells expressing NPY-Y2, potentiator/agonist read-out; activation, % at 3.6 µM; actives 0.45% (n = 220,000); AID 1359, 2008; in the data active = activation above about 27%;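 also: cells stimulated with NPY near EC25 plus isoproterenol at EC100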
NPY Y1 blocker: NPY-Y1 receptor antagonists, primary screen, cell-based; AID 1040, 2008; Neuropeptide Y receptor type 1 (Homo sapiens), P25929; actives 1% (n = 200,000); inhibition, % at 3.6 µM; HEK293-CNG Y1 cells, membrane potential fluorescence; NPY at EC95, then isoproterenol;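 active = inhibition above the campaign mean inhibition of all tested compounds plus 3 SD, cut at about 20% in these data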
Target sequence (P25929 whole entry, looked up): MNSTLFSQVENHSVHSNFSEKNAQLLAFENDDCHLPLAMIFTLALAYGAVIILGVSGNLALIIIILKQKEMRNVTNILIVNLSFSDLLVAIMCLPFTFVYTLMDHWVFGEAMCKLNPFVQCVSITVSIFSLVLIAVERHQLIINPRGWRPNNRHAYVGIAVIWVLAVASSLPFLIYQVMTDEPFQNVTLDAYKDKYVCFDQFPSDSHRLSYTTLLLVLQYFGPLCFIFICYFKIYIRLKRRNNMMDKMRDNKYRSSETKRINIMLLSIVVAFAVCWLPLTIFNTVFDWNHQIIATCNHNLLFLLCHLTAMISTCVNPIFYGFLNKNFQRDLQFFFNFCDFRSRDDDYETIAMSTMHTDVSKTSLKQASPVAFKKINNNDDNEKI
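Material: HEK293 cells co-expressing NPY Y1 receptor and cyclic-nucleotide gated channel. Timing: compound incubation 1 h at room temperature, readout 45 min post-stimulation. Signal: fluorescence, membrane potential probe.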
Rad51 HR inh: human RAD51 strand exchange inhibitors, primary screen, biochemical, fluorescence; AID 1385, 2008; inhibition, % at 10 µM; DNA repair protein RAD51 homolog 1 (Homo sapiens), Q06609; actives 0.085% (n = 200,000); hRad51 DNA strand exchange, fluorescence dequenching;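 active = inhibition above 40% at the single screening dose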
Target sequence (Q06609 whole entry, looked up): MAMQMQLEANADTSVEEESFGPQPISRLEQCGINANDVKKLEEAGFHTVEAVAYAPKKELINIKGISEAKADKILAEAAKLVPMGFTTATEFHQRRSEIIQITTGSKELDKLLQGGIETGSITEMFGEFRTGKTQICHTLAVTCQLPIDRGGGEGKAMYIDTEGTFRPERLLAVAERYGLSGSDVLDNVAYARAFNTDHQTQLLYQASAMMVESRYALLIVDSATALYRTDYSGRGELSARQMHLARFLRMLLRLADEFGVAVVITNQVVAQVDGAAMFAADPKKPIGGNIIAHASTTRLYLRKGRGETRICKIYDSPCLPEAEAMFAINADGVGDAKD
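Test system: preformed human Rad51 ssDNA filaments. Compound dosing: single dose, 10 µM final compound. Incubation: filaments 15 min 37 °C, then compound 30 min. Technique: FRET fluorescence dequenching, excitation 485 nm, emission 520 nm. Read-out basis: percent inhibition from fluorescence, normalised to plate control and blank means. Benchmarks: plate controls and plate blanks.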
NPY-Y2 antag: NPY-Y2 receptor antagonists, primary screen, cell-based | Neuropeptide Y receptor type 2 (Homo sapiens), P49146 | AID 793, 2007 | inhibition, % at 2.7 µM | actives 0.99% (n = 140,000) | NPY-Y2 expressing cells, antagonist mode; in the data active = inhibition above about 17%
Measles CPE: compounds protecting cells from measles virus cytopathic effect, primary screen, measles RdRp inhibitor project, single point, MLSMR library, absorbance; actives 1.5% (n = 140,000); protection (pct of control), % at 4 µM; Measles virus-infected cells, CPE protection; in the data active = protection mostly above about 24%, no sharp cut-off; inactive = mostly below about 26%
NPY-Y1 PAM-ag: NPY-Y1 receptor potentiators or agonists, primary screen, cell-based; Neuropeptide Y receptor type 1 (Homo sapiens), P25929; NPY-Y1 expressing cells, potentiator/agonist activation; activation, % at 3.6 µM; actives 0.37% (n = 220,000); AID 1304, 2008; in the data active = activation above about 33%, passing the limit was not always enough;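 also: cells stimulated with NPY at EC10 then isoproterenol at EC100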
NPY-Y2 confirm: NPY-Y2 potentiators or agonists, confirmation, cell-based. shares compounds with NPY2 pot ag. activation, % at 3.6 µM. cell-based NPY-Y2 potentiator/agonist assay. actives 20% (n = 450); in the data active = activation above about 33%
NPY-Y1 counter: NPY-Y1 potentiators or agonists, counter-screen for NPY-Y2 potentiator project, cell-based, fluorescence; shares compounds with NPY2 pot ag; Y1 HEK293-CNG cells, membrane potential fluorescence; activation, % at 3.6 µM; actives 20% (n = 450); AID 1651, 2009; in the data active = activation above about 45%;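 also: cells stimulated with submaximal NPY then isoproterenol with phosphodiesterase inhibitor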
NPY-Y1 agonist 2: NPY-Y1 direct agonists, selectivity assay for NPY-Y2 potentiator project, cell-based, fluorescence | activation, % at 3.6 µM | HEK293 Y1-CNGC, membrane potential fluorescence, agonism | shares compounds with NPY2 pot ag | AID 1702, 2009 | actives 37% (n = 450);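 active = activation above the mean of DMSO-only control wells plus 3 SD, cut at about 18% in these data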;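 also: cells stimulated with 1 µM isoproterenol plus the PDE inhibitor Ro 20-1724; Y1 agonists lower the membrane potential dye signal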
CNGC inh: CNGC cAMP sensor activity inhibitors, counter-screen for NPY-Y2 potentiator project, cell-based, HEK293-CNG parental, membrane potential fluorescence | actives 32% (n = 450) | inhibition, % at 3.6 µM | shares compounds with NPY2 pot ag | isoproterenol cAMP;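 active = inhibition above the control-well mean plus 3 SD of those wells, cut at about 22% in these data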
Y2 agonist ctr: NPY-Y2 direct agonists, counter-screen for NPY-Y2 potentiator project, cell-based, fluorescence. shares compounds with NPY2 pot ag. HEK293 Y2/CNGC cells, membrane potential fluorescence, agonist mode. activation, % at 3.6 µM. actives 56% (n = 450). AID 1710, 2009;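 active = activation above the mean of solvent-only control wells plus 3 SD, cut at about 10% in these data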;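 also: cells stimulated by isoproterenol with no NPY added so direct agonism is tested; agonism lowers probe fluorescence through less cAMP and CNG channel opening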
Of the large screens only hits and unclear results are named; the others gave an inactive call (follow-up assays come after a bar, where shown). Only some compounds are listed: those with a hit (about 2.8% of all), similar ones and a draw of the others.

COc1ccc2nc(NC(=O)CSc3nccc(C)n3)sc2c1	NPY2 pot ag 35.0 | NPY-Y2 confirm inactive | NPY-Y1 counter 45.9 | NPY-Y1 agonist 2 53.3 | CNGC inh 39.9 | Y2 agonist ctr 51.4
COc1ccc(OCC(O)CNC(=O)c2cccs2)cc1 (centres undefined)	none (no result: NPY Y1 blocker, NPY-Y2 antag, Measles CPE)
CCOc1ccccc1-n1c(SCC(=O)N2CCCc3ccccc32)nnc1-c1cccnc1	none (no result: Rad51 HR inh)
Cc1cccc(OCC(O)Cn2c(=N)n(Cc3ccccc3)c3ccccc32)c1 (centres undefined)	none (no result: NPY Y1 blocker, NPY-Y2 antag, Measles CPE)
OC(c1cc(-c2ccc(Cl)cc2)nc2ccccc12)C1CCCCN1 (centres undefined)	none (no result: NPY Y1 blocker, NPY-Y2 antag, Measles CPE)
CC1CCCCC1NS(=O)(=O)c1ccc(S(=O)(=O)NCc2ccncc2)cc1 (centres undefined)	NPY2 pot ag 37.4, Measles CPE 39.2 | NPY-Y2 confirm inactive | NPY-Y1 counter inactive | NPY-Y1 agonist 2 inactive | CNGC inh inactive | Y2 agonist ctr inactive
COc1ccc(CN(C)CC(=O)NC(=O)NCc2ccccc2)c(OC)c1	none (no result: Rad51 HR inh)
Cc1ccc(/C=C(\NC(=O)c2ccc(C)cc2)C(=O)NCCCn2ccnc2)cc1	none (no result: NPY-Y2 antag, Measles CPE)
O=C(CSCc1ccc(Cl)cc1)N/N=C/c1ccccc1	none
Cc1c(NC(=O)c2cc(-n3cnnc3)ccc2Cl)cccc1-c1nc2ccccc2s1	none
COc1ccccc1NS(=O)(=O)c1cccc(-n2c(O)c(C=Nc3ccccc3C(=O)O)c3ccccc3c2=O)c1	NPY2 pot ag 45.0 (no result: NPY Y1 blocker, NPY-Y2 antag, Measles CPE) | NPY-Y2 confirm inactive | NPY-Y1 counter inactive | NPY-Y1 agonist 2 34.3 | CNGC inh inactive | Y2 agonist ctr 30.1
CCOc1ccccc1C(=O)N(C)Cc1cc2ccccc2[nH]c1=O	none
Cc1ccc(-n2ncc3c(NNC(=O)Cc4ccccc4)ncnc32)cc1	none
COc1ccc(Cn2c(O)c(C=Nc3ccccc3C(=O)O)c3ccccc3c2=O)cc1	NPY2 pot ag 54.1 (no result: NPY Y1 blocker, NPY-Y2 antag, Measles CPE) | NPY-Y2 confirm inactive | NPY-Y1 counter inactive | NPY-Y1 agonist 2 28.4 | CNGC inh inactive | Y2 agonist ctr 27.1
Fc1cccc(Cl)c1CNCc1ccccc1Cl	none
CCCCNS(=O)(=O)c1ccc(NC(=O)C(Sc2ccccc2)c2ccccc2)cc1 (centres undefined)	NPY2 pot ag 29.3 | NPY-Y2 confirm inactive | NPY-Y1 counter inactive | NPY-Y1 agonist 2 20.0 | CNGC inh 24.9 | Y2 agonist ctr 25.4
CCN(CC)CCCN(C(=O)c1ccco1)c1nc(-c2ccc(C)cc2)cs1	NPY2 pot ag 25.3 (no result: NPY-Y2 antag, Measles CPE) | NPY-Y2 confirm 63.6 | NPY-Y1 counter 65.4 | NPY-Y1 agonist 2 45.1 | CNGC inh 58.4 | Y2 agonist ctr 61.6
N#CCC(=N)N1CCN(c2ccc(F)cc2)CC1	none (no result: NPY-Y2 antag, Measles CPE)
Clc1ccccc1-c1nnc(CNC2CC2)o1	none (no result: NPY-Y2 antag, Measles CPE)
C#CC(=O)N(c1ccc(OC)cc1OC)C(C(=O)NC1CCCC1)c1cccs1 (centres undefined)	NPY2 pot ag 35.0 (no result: NPY-Y2 antag, Measles CPE) | NPY-Y2 confirm inactive | NPY-Y1 counter inactive | NPY-Y1 agonist 2 inactive | CNGC inh 48.1 | Y2 agonist ctr 21.4
COc1ccc(CCNc2ccc(N3C(=O)CC(C)C3=O)cc2[N+](=O)[O-])cc1OC (centres undefined)	NPY2 pot ag 37.3 (no result: NPY-Y2 antag, Measles CPE) | NPY-Y2 confirm inactive | NPY-Y1 counter inactive | NPY-Y1 agonist 2 inactive | CNGC inh inactive | Y2 agonist ctr inactive
O=S(=O)(c1cccc(NC(=S)N2CCN(c3cccc(Cl)c3)CC2)c1)C(F)F	NPY2 pot ag 30.5 | NPY-Y2 confirm inactive | NPY-Y1 counter inactive | NPY-Y1 agonist 2 inactive | CNGC inh inactive | Y2 agonist ctr 16.7
CCOC(=O)C1=C(c2ccccc2)NC(SCC(=O)Nc2cccc(C)c2)=C(C#N)C1c1ccco1 (centres undefined)	none (no result: Rad51 HR inh)
CC(=O)NS(=O)(=O)c1ccc(NC(=O)C(Sc2ccccc2)c2ccccc2)cc1 (centres undefined)	none
O=C1C2CC=CCC2C(=O)N1c1ccc(NCCc2ccc(O)cc2)c([N+](=O)[O-])c1 (centres undefined)	NPY2 pot ag 46.4 (no result: Rad51 HR inh) | NPY-Y2 confirm inactive | NPY-Y1 counter inactive | NPY-Y1 agonist 2 inactive | CNGC inh inactive | Y2 agonist ctr 13.0
COC(=O)c1ccc(N2C(=O)CC(N3CCN(c4ccccc4)CC3)C2=O)cc1 (centres undefined)	none (no result: Measles CPE)
COc1ccc(-c2n[nH]c(C)c2-c2ccc(Cl)cc2)c(O)c1	none
CCOc1ccc(OCCSc2nnnn2-c2ccccc2)cc1	none
CCOC(=O)C(=CNc1ccc(NC2=NCC(C)S2)cc1)C(=O)OCC (centres undefined)	NPY2 pot ag 46.6 (no result: Rad51 HR inh) | NPY-Y2 confirm inactive | NPY-Y1 counter inactive | NPY-Y1 agonist 2 inactive | CNGC inh inactive | Y2 agonist ctr inactive
Cc1cc(C)nc(N2CCCC(C(=O)NCc3ccc4c(c3)OCO4)C2)n1 (centres undefined)	NPY2 pot ag 72.4 (no result: Rad51 HR inh, NPY-Y2 antag, Measles CPE) | NPY-Y2 confirm inactive | NPY-Y1 counter inactive | NPY-Y1 agonist 2 inactive | CNGC inh inactive | Y2 agonist ctr inactive
Cc1ccc(-c2cnn(-c3cccc(C(F)(F)F)c3)c2N)cc1	NPY2 pot ag 35.1 | NPY-Y2 confirm 52.4 | NPY-Y1 counter 57.5 | NPY-Y1 agonist 2 43.8 | CNGC inh 31.7 | Y2 agonist ctr 59.9

Screens (PubChem BioAssay)
